Broadly, the IC50 is the point on the concentration scale where inhibition reaches its midpoint.

The species entered for assay [1] is Homo sapiens. The assay can be described thus: Inhibition of human topoisomerase 2 at 20 uM.
For assay [2], the species on record is Homo sapiens. The assay can be described thus: Inhibition of human topoisomerase 2 at 100 uM.
The subject of another assay is SK-MEL-2. The assay can be described thus: Cytotoxicity against human SK-MEL-2 cells after 48 hrs by SRB method. The class given is functional, cell-based. The settings on record: SK-MEL-2, 48 h. The method in brief: (§1)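 SRB assay following the NCI protocol. Cells were kept in log growth with a medium change 24 h before the assay, then trypsinized and seeded at 5 × 10³ (A549, HCT15), 1 × 10⁴ (SK-MEL-2) or 2 × 10⁴ (SK-OV-3) cells/well. After 24 h preincubation at 37 °C in 5% CO₂, compounds in DMSO were added as six 3-fold dilutions (final DMSO <0.5%) for 48 h. Cells were fixed in cold 10% TCA and stained with 0.4% SRB. Bound dye was dissolved in 10 mM Tris (pH 10.5) and absorbance read at 520 nm. Survival fractions came from regression of viability against concentration.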
(In SRB staining, fixed cells bind dye roughly in proportion to their protein.)

In the next assay the test system is SK-OV-3. The assay can be described thus: Cytotoxicity against human SKOV3 cells after 48 hrs by SRB method. The class given is functional, cell-based. The settings on record: SK-OV-3, 48 h. The method in brief:
as §1

A further assay deals with HCT-15. The assay can be described thus: Cytotoxicity against human HCT15 cells after 48 hrs by SRB method. The class given is functional, cell-based. The settings on record: HCT-15, 48 h. The method in brief: as §1
Another assay deals with A549. As to the kind of experiment: Cytotoxicity against human A549 cells after 48 hrs by SRB method. The format is functional, cell-based. The settings on record: A549, 48 h. In outline: as §1
The species named for assay [3] is Bos taurus. The assay can be described thus: Inhibition of calf thymus topoisomerase 1 assessed as relaxation of supercoiled plasmid DNA at 20 uM. In outline: (§2)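 Compound was added at 20 or 100 μM and the mix incubated 30 min at 37 °C. Reactions were stopped with SDS/bromophenol blue/glycerol dye, run on 1% agarose in TAE for 1 h, and stained with ethidium bromide.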

Assay [4] is filed under the species Bos taurus. As to the kind of experiment: Inhibition of calf thymus topoisomerase 1 assessed as relaxation of supercoiled plasmid DNA at 100 uM. The method in brief:
as §2

Calls of active or inactive are those of the source. No cut-off for these calls is given here.

Consider `c1ccc(-c2cc(-c3ccoc3)cc(-c3ccco3)n2)nc1`, for which the result in the assay listed under Homo sapiens [1] and in the assay listed under Homo sapiens [2] was Active.

`c1coc(-c2cc(-c3ccoc3)cc(-c3ccncc3)n2)c1`: the result in the assay listed under Homo sapiens [1] and in the assay filed under Homo sapiens [2] was Active.

In the case of `c1coc(-c2cc(-c3ccsc3)cc(-c3ccncc3)n2)c1`, the result in the assay filed under Homo sapiens [1] and in the assay filed under Homo sapiens [2] was Active.

Take `c1cc(-c2cc(-c3ccsc3)cc(-c3ccsc3)n2)ccn1`: the IC50 in the assay with SK-MEL-2 was 9.76 µM; with SK-OV-3, 9.86 µM; with HCT-15 it was 2.54 µM; with A549 it was 27.8 µM.

Turning to `c1ccc(-c2cc(-c3ccsc3)cc(-c3cccs3)n2)nc1`, the result in the assay filed under Bos taurus [3] and in the assay listed under Bos taurus [4] was Active.

On to `c1cncc(-c2cc(-c3ccco3)cc(-c3cccs3)n2)c1`, for which the IC50 in the assay on SK-MEL-2 is 1.95 µM; with SK-OV-3, 5.9 µM; with HCT-15, 5.87 µM; with A549, 14.5 µM.

`c1coc(-c2cc(-c3ccncc3)nc(-c3cccs3)c2)c1`: the 50% inhibitory concentration (IC50) with SK-MEL-2 stood at 5.43 µM; in the assay on SK-OV-3 it was 8.69 µM; in the assay with HCT-15 it was 4.18 µM; in the assay with A549 it was 10.9 µM.

Regarding `c1cncc(-c2cc(-c3ccsc3)cc(-c3cccs3)n2)c1`, the IC50 was found to be 5.61 µM with SK-MEL-2, 7.49 µM in the assay on SK-OV-3, 4.06 µM in the assay on HCT-15 and 2.73 µM in the assay with A549.

As to `c1csc(-c2cc(-c3ccoc3)cc(-c3ccncc3)n2)c1`, the result in the assay listed under Homo sapiens [1] and in the assay filed under Homo sapiens [2] was Active.

`c1csc(-c2cc(-c3ccncc3)nc(-c3ccsc3)c2)c1`: the IC50 in the assay on SK-MEL-2 stood at 8.94 µM; in the assay with SK-OV-3, 14.5 µM; with HCT-15 it was 3.79 µM; in the assay with A549, 5.69 µM.

With `c1csc(-c2cc(-c3ccncc3)nc(-c3cccs3)c2)c1`, the IC50 with SK-MEL-2 is 3.68 µM; in the assay with SK-OV-3, 5.75 µM; with HCT-15, 1.72 µM; in the assay on A549, 4.16 µM.

Take `COc1cc([C@@H]2c3cc4c(cc3[C@@H](O[C@@H]3O[C@@H]5CO[C@@H](C)O[C@H]5[C@H](O)[C@H]3O)[C@H]3COC(=O)[C@H]23)OCO4)cc(OC)c1O` [ETOPOSIDE]: the IC50 was found to be 0.3 µM in the assay on SK-MEL-2, 1.72 µM in the assay on SK-OV-3, 2.43 µM with HCT-15 and 0.32 µM in the assay with A549.

`c1cc(-c2cc(-c3ccncc3)nc(-c3ccsc3)c2)ccn1`: the outcome in the assay listed under Homo sapiens [1] and in the assay listed under Homo sapiens [2] was Active.

Turning to `c1cc(-c2cc(-c3ccoc3)cc(-c3ccsc3)n2)ccn1`, the outcome in the assay filed under Homo sapiens [1] and in the assay filed under Homo sapiens [2] was Active.

As for `c1csc(-c2cc(-c3ccsc3)cc(-c3ccncc3)n2)c1`, the outcome in the assay listed under Bos taurus [3] and in the assay listed under Bos taurus [4] was Active.

For `c1cncc(-c2cc(-c3ccncc3)nc(-c3cccs3)c2)c1`, the result in the assay listed under Homo sapiens [1] and in the assay listed under Homo sapiens [2] was Active.

For `c1cncc(-c2cc(-c3ccncc3)nc(-c3ccco3)c2)c1`, the result in the assay listed under Bos taurus [3] and in the assay listed under Bos taurus [4] was Active.

In the case of `c1coc(-c2cc(-c3cccs3)cc(-c3ccncc3)n2)c1`, the outcome in the assay filed under Bos taurus [3] and in the assay filed under Bos taurus [4] was Active.

Values taken from ChEMBL document CHEMBL1143676, “2,4,6-Trisubstituted pyridines: Synthesis, topoisomerase I and II inhibitory activity, cytotoxicity, and structure-activity relationship” (Bioorg Med Chem, 2007).
